Publication PMC5069309 (Clinical Pharmacokinetics, 2016)
Read-outs that look alike come from different tables or passages of the source.

Tests used:
[1] = assay type: in vivo; conditions: human, plasma, sc
Method in brief: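 Type 1 diabetic subjects dosed sc once daily for 4 weeks, from 0.6 mg/day rising 0.6 mg weekly to 0.6, 1.2 or 1.8 mg. Plasma taken pre-dose and 2–60 h after the final steady-state dose; sandwich ELISA with N- and C-terminal monoclonals, LLOQ 30 pmol/L. Non-compartmental: trapezoidal AUC, observed Cmax/tmax, CL/F = dose/AUC0–24 h, Vz/F = (CL/F)/λz.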

[2] = cited from earlier work

SMILES: CCCCCCCCCCCCCCCC(=O)N[C@@H](CCC(=O)NCCCC[C@H](NC(=O)[C@H](C)NC(=O)[C@H](C)NC(=O)[C@H](CCC(N)=O)NC(=O)CNC(=O)[C@H](CCC(=O)O)NC(=O)[C@H](CC(C)C)NC(=O)[C@H](Cc1ccc(O)cc1)NC(=O)[C@H](CO)NC(=O)[C@H](CO)NC(=O)[C@@H](NC(=O)[C@H](CC(=O)O)NC(=O)[C@H](CO)NC(=O)[C@@H](NC(=O)[C@H](Cc1ccccc1)NC(=O)[C@@H](NC(=O)CNC(=O)[C@H](CCC(=O)O)NC(=O)[C@H](C)NC(=O)[C@@H](N)Cc1cnc[nH]1)[C@@H](C)O)[C@@H](C)O)C(C)C)C(=O)N[C@@H](CCC(=O)O)C(=O)N[C@@H](Cc1ccccc1)C(=O)N[C@H](C(=O)N[C@@H](C)C(=O)N[C@@H](Cc1c[nH]c2ccccc12)C(=O)N[C@@H](CC(C)C)C(=O)N[C@H](C(=O)N[C@@H](CCCNC(=N)N)C(=O)NCC(=O)N[C@@H](CCCNC(=N)N)C(=O)NCC(=O)O)C(C)C)[C@@H](C)CC)C(=O)O [Liraglutide, liraglutide]
- Vd/F [1]: 27.4 L
- Vd/F ([1]; 0.6 mg): 27 L
- Vd/F ([1]; 1.2 mg): 26 L
- Vd/F ([1]; 1.8 mg): 29.3 L
- V z/F ([2]; healthy volunteers and subjects with T2D, previous studies): 11 to 17 L
- CL/F ([2]; studies with healthy volunteers and subjects with T2D): 1.2 L/h
